Calls of active or inactive are those of the source. The calls are words filed in the database; no cut-off is given here.
Key:
SW480 = assay: Cytotoxicity against human SW480 cells expressing COX1 after 24 hrs by MTT assay; assay type: functional, cell-based; settings: SW480, 24 h
Outline: (§1)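 Human cancer cell lines were exposed to compound and cell viability was read at 24 h. IC50 values were calculated from the viability data. Mean ± SEM of at least four experiments, each run in triplicate.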

Jurkat = assay: Cytotoxicity against human Jurkat cells expressing COX1 and COX2 after 24 hrs by MTT assay; assay type: functional, cell-based; outline: as §1
MDA-MB-231 = assay: Cytotoxicity against ER deficient human MDA-MB-231 cells after 24 hrs by MTT assay; assay type: functional, cell-based; settings: MDA-MB-231, 24 h; outline: as §1
HT-29 [1] = assay: Cytotoxicity against human HT-29 cells expressing COX1 and COX2 after 24 hrs by MTT assay; assay type: functional, cell-based; settings: HT-29, 24 h; outline: as §1
HT-29 [2] = assay: Ratio of aspirin IC50 to compound IC50 for human HT-29 cells expressing COX1 and COX2 after 24 hrs by MTT assay; assay type: functional; outline: as §1
HCT-15 = assay: Cytotoxicity against COX deficient human HCT15 cells after 24 hrs by MTT assay; assay type: functional, cell-based; settings: HCT-15, 24 h; outline: as §1
LNCaP = assay: Cytotoxicity against human LNCAP cells after 24 hrs by MTT assay; assay type: functional, cell-based; outline: as §1
BXPC-3 = assay: Cytotoxicity against human BxPC3 cells expressing COX1 and COX2 after 24 hrs by MTT assay; assay type: functional, cell-based; settings: BXPC-3, 24 h; outline: as §1
MIA PaCa-2 = assay: Cytotoxicity against COX deficient human MIAPaCa2 cells after 24 hrs by MTT assay; assay type: functional, cell-based; settings: MIA PaCa-2, 24 h; outline: as §1
MCF7 = assay: Cytotoxicity against human MCF7 cells expressing ER after 24 hrs by MTT assay; assay type: functional, cell-based; settings: MCF7, 24 h; outline: as §1
A549 = assay: Cytotoxicity against human A549 cells after 24 hrs by MTT assay; assay type: functional, cell-based; settings: A549, 24 h; outline: as §1
SK-BR-3 = assay: Cytotoxicity against ER deficient human SKBR3 cells after 24 hrs by MTT assay; assay type: functional, cell-based; settings: SK-BR-3, 24 h; outline: as §1
HT-29 [3] = assay: Cytotoxicity against human HT-29 cells expressing COX1 and COX2 assessed as lactate dehydrogenase release at IC50 after 2 to 8 hrs; assay type: functional
Outline: (§2)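 HT-29 colon cancer cells were treated with several concentrations for 2, 4, 6, 8 or 24 h. Cytotoxicity was read as LDH release (%) relative to untreated controls.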

Rattus norvegicus [4] = assay: Antiinflammatory activity in rat assessed as reduction of carrageenan-induced paw volume at 0.21 mmol/kg after 3 hrs; assay type: functional
Rattus norvegicus [5] = assay: In vivo drug metabolism in carrageenan treated rat assessed as increase of H2S release in plasma by […]; assay type: ADME, organism-based
Outline: (§3)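 Blood was collected at the end of the carrageenan paw edema study from rats given vehicle, the reference or the test compound (0.21 or 0.52 mmol/kg). Plasma NOx and H2S were quantified. Mean ± SEM, four rats per group.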

Rattus norvegicus [6] = species: Rattus norvegicus; assay: Antiinflammatory activity in rat assessed as reduction of carrageenan-induced paw volume measured after 6 hrs; assay type: functional, organism-based
HT-29 [7] = assay: Cytotoxicity against human HT-29 cells expressing COX1 and COX2 assessed as lactate dehydrogenase release at 4 times IC50 after 2 to 8 hrs; assay type: functional; outline: as §2
Rattus norvegicus [8] = assay: Antiinflammatory activity in rat assessed as reduction of carrageenan-induced paw volume at 0.52 mmol/kg after 2 to 6 hrs; assay type: functional
Rattus norvegicus [9] = assay: Antiinflammatory activity in rat assessed as reduction of carrageenan-induced PGE2 level in paw exudates at 0.52 mmol/kg by […] (reference value: 82 +/- 2 pg/mg); assay type: functional
Rattus norvegicus [10] = species: Rattus norvegicus; assay: Antiinflammatory activity in rat assessed as reduction of carrageenan-induced COX2 expression in paw exudates by Western blot analysis; assay type: functional, organism-based
Rattus norvegicus [11] = assay: Antiinflammatory activity in rat assessed as reduction of carrageenan-induced TNFalpha level in plasma at 0.52 mmol/kg by ELISA; assay type: functional
Rattus norvegicus [12] = assay: Antiinflammatory activity in rat assessed as reduction of carrageenan-induced paw volume at 0.21 mmol/kg after 6 hrs; assay type: functional
Rattus norvegicus [13] = assay: Antiinflammatory activity in rat assessed as reduction of carrageenan-induced PGE2 level in paw exudates at 0.21 mmol/kg by […] (reference value: 82 +/- 2 pg/mg); assay type: functional
HT-29 [14] = assay: Cytotoxicity against human HT-29 cells expressing COX1 and COX2 assessed as lactate dehydrogenase release after 2 to 24 hrs; assay type: functional, cell-based; outline: as §2
HT-29 [15] = assay: Cytotoxicity against human HT-29 cells expressing COX1 and COX2 assessed as lactate dehydrogenase release at 4 times IC50 after 24 hrs; assay type: functional; outline: as §2
Rattus norvegicus [16] = assay: Antiinflammatory activity in rat assessed as reduction of carrageenan-induced TNFalpha level in plasma at 0.21 mmol/kg by ELISA; assay type: functional
Rattus norvegicus [17] = assay: Antiinflammatory activity in rat assessed as reduction of carrageenan-induced paw volume at 0.52 mmol/kg after 1 to 2 hrs; assay type: functional
HT-29 [18] = assay: Cytotoxicity against human HT-29 cells expressing COX1 and COX2 assessed as lactate dehydrogenase release at IC50 to 4 times IC50; assay type: functional, cell-based; settings: TDE = time-dependent effect; outline: as §2
Rattus norvegicus [19] = assay: In vivo drug metabolism in carrageenan treated rat assessed as increase of nitric oxide release in plasma by Griess reaction; assay type: ADME, organism-based; outline: as §3
Rattus norvegicus [20] = assay: Antiinflammatory activity in rat assessed as reduction of carrageenan-induced paw volume at 0.21 mmol/kg after 1 hr; assay type: functional
Rattus norvegicus [21] = assay: Antiinflammatory activity in rat assessed as reduction of carrageenan-induced COX1 expression in paw exudates at 0.21 to 0.52 mmol/kg by Western blot analysis; assay type: functional, organism-based
Rattus norvegicus [22] = assay: Antiinflammatory activity in rat assessed as reduction of carrageenan-induced paw volume at 0.56 mmol/kg after 1 hr; assay type: functional
Rattus norvegicus [23] = assay: Antiinflammatory activity in rat assessed as reduction of carrageenan-induced paw volume at 0.56 mmol/kg after 1 to 3 hrs; assay type: functional
Rattus norvegicus [24] = assay: Antiinflammatory activity in rat assessed as increase of carrageenan-induced TNFalpha level in plasma at 0.56 mmol/kg by ELISA; assay type: functional
Rattus norvegicus [25] = assay: Antiinflammatory activity in rat assessed as reduction of carrageenan-induced paw volume at 0.56 mmol/kg after 6 hrs; assay type: functional

Row | SMILES | IC50 (SW480) [µM] | IC50 (Jurkat) [µM] | IC50 (MDA-MB-231) [µM] | IC50 (HT-29 [1]) [µM] | Ratio IC50 (HT-29 [2]) | IC50 (HCT-15) [µM] | IC50 (LNCaP) [µM] | IC50 (BXPC-3) [µM] | IC50 (MIA PaCa-2) [µM] | IC50 (MCF7) [µM] | IC50 (A549) [µM] | IC50 (SK-BR-3) [µM] | Activity (Rattus norvegicus [13]) [pg/mg] | also measured
1 | O=C(CCC(=O)Oc1ccccc1C(=O)Oc1ccc(-c2cc(=S)ss2)cc1)OCCCCO[N+](=O)[O-] | 0.097 | 0.09 | 0.085 | 0.08 | >60000 | 0.09 | 0.1 | 0.1 | 0.102 | 0.07 | 0.12 | 0.088 |  | 
2 | NC(=S)c1ccc(OC(=O)c2ccccc2OC(=O)CCCO[N+](=O)[O-])cc1 | 5.3 | 7 | 6 | 7.5 | >600 | 5.9 | 4.3 | 5.5 | 4.8 | 5.7 | 6.5 | 6.5 |  | 
3 | O=C(CCCC[C@@H]1CCSS1)Oc1ccccc1C(=O)OCCCCO[N+](=O)[O-] | 0.6 | 0.24 | 0.8 | 0.3 | >16000 | 0.52 | 0.5 | 0.7 | 0.8 | 0.28 | 0.3 | 0.55 |  | 
4 | O=C(CCCO[N+](=O)[O-])Oc1ccccc1C(=O)Oc1ccc(-c2cc(=S)ss2)cc1 | 0.06 | 0.1 | 0.1 | 0.048 | 100000 | 0.05 | 0.088 | 0.057 | 0.047 | 0.28 | 0.05 | 0.075 | 42 | Activity (HT-29 [3]): 0.5%; Activity (Rattus norvegicus [4]): 0.6 mL; Drug metabolism (Rattus norvegicus [5]): Dose-dependent effect; Activity (Rattus norvegicus [6]): Dose-dependent effect; Activity (HT-29 [7]): 1%; Activity (Rattus norvegicus [8]): 0.35 mL; Activity (Rattus norvegicus [9]): 21 pg/mg; inhibition (Rattus norvegicus [10]): Dose-dependent effect; Activity (Rattus norvegicus [11]): 40 pg/mL; Activity (Rattus norvegicus [12]): 0.4 mL; Activity (HT-29 [14]): Dose-dependent effect; Activity (HT-29 [15]): <10%; Activity (Rattus norvegicus [16]): 55 pg/mL; Activity (Rattus norvegicus [17]): 0.45 mL; Activity (HT-29 [18]): tde; Drug metabolism (Rattus norvegicus [19]): Dose-dependent effect; Activity (Rattus norvegicus [20]): 0.5 mL; inhibition (Rattus norvegicus [21]): Active
5 | CC(=O)Oc1ccccc1C(=O)O [ASPIRIN] | > 5000 | > 5000 | > 5000 |  |  | > 5000 | > 5000 | > 5000 | > 5000 | > 5000 | > 5000 | > 5000 | 12 | Activity (Rattus norvegicus [22]): 0.4 mL; Activity (Rattus norvegicus [23]): 0.35 mL; Activity (Rattus norvegicus [24]): 200 pg/mL; Activity (Rattus norvegicus [25]): 0.35 mL

From ChEMBL document CHEMBL2046423, “NOSH-Aspirin: A Novel Nitric Oxide-Hydrogen Sulfide-Releasing Hybrid: A New Class of Anti-inflammatory Pharmaceuticals” (ACS Med Chem Lett, 2012)
